Measured values: ChEMBL document CHEMBL1134692, “QSAR study on the contribution of log P and E(s) to the in vitro antiprotozoal activity of glutathione derivatives” (J Med Chem, 2001)

Key:
Trypanosoma cruzi [1] = assay: Evaluated for its inhibitory activity against Trypanosoma cruzi; assay type: functional; details: read-out: ED50 (the source's name)
In short: (§1)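 Starch-elicited female CD1 mouse peritoneal macrophages (4 × 10^4/well, RPMI-1640, 10% HIFCS) were infected after 24 h at 5:1 with T. cruzi Y trypomastigotes derived from MDCK cultures. Drug was applied as a 3-fold dilution series in quadruplicate for 3 days. Activity was the percentage of macrophages cleared of amastigotes. Nifurtimox control.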

[2] = tested on: Trypanosoma brucei brucei; assay: Inhibitory activity against Trypanosoma brucei; assay type: functional; details: read-out: ED50 (the source's name)
In short: (§2)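 T. b. brucei S427 bloodstream trypomastigotes kept in HMI-18 with 20% heat-inactivated FCS at 37 °C, 5% CO2. Parasites at 2 × 10^5/mL were mixed 1:1 with compound, run in triplicate as a 3-fold dilution series from 30 μM top. Incubated 3 days at 37 °C; Alamar Blue read-out on day 3 gave ED50. Pentamidine positive control.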

Leishmania donovani [3] = assay: Inhibitory activity against Leishmania donovani; assay type: functional; details: read-out: ED50 (the source's name)
In short: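 Starch-elicited peritoneal macrophages from female CD1 mice were plated at 4 × 10^4/well in RPMI-1640 with 10% HIFCS. After 24 h they were infected at 10:1 with L. donovani amastigotes (MHOM/ET/67/L82, hamster-passaged). Drug was given as a 3-fold dilution series in quadruplicate for 5 days. Activity was scored as the percentage of macrophages cleared of amastigotes. Sodium stibogluconate control.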

[4] = Evaluated for its inhibitory activity against KB cells; assay type: functional; details: Homo sapiens, read-out: ED50 (the source's name)
In short: (§3)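 KB cells (human oral pharyngeal carcinoma) grown in RPMI with 10% calf foetal serum at 37 °C, 5% CO2 in humidified air. Exposed to compound for 3 days under the same conditions, then viability read by Alamar Blue assay; ED50 reported.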

Trypanosoma cruzi [5] = assay: (§4) Percent decrease in viable parasitesrelative to the control; assay type: functional
In short: (§5)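 Single concentration of 30 μM in the intracellular amastigote macrophage assays. Inhibition is expressed as the percent decrease in viable parasites relative to untreated control.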

[6] = Relative toxicity was evaluated as ED50 for KB cell line to that of ED50 for T.B. brucei; assay type: organism-based; details: trypanosoma brucei brucei, KB cells versus Trypanosoma brucei brucei; read-out: Relative toxicity
In short: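 Ratio of ED50 against KB cells to ED50 against T. b. brucei bloodstream forms, each from the 3-day Alamar Blue assays.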

[7] = Partition coefficient (logP); assay type: physicochemical; details: octanol/water
Leishmania donovani [8] = assay: (§6) Percent decrease in viable parasitesrelative to the control at 30 uM; assay type: functional; in short: as §5
Trypanosoma cruzi [9] = assay: as §6; assay type: functional; in short: as §5
Trypanosoma cruzi [10] = assay: Evaluated for its inhibitory activity against Trypanosoma cruzi; NA= not active at 30 umol; assay type: functional, organism-based; in short: as §1
[11] = tested on: Trypanosoma brucei brucei; assay: Compound was evaluated for its inhibitory activity against Trypanosoma brucei; NA= not active at 30 umol; assay type: functional, organism-based; in short: as §2
Homo sapiens = species: Homo sapiens; assay: Compound was evaluated for its inhibitory activity against KBcells; assay type: functional; in short: as §3
Leishmania donovani [12] = assay: as §4; assay type: functional; in short: as §5

EC50 (Trypanosoma cruzi [1]) [µM] | EC50 [2] [µM] | EC50 (Leishmania donovani [3]) [µM] | EC50 [4] [µM] | logP [7] | SMILES | Inhibition (Trypanosoma cruzi [5]) [%] | selectivity ratio [6] | inhibition at 30 µM (Leishmania donovani [8]) [%] | inhibition at 30 µM (Trypanosoma cruzi [9]) [%] | Activity against T. cruzi (Trypanosoma cruzi [10]) | NA [11] | ED50 (Homo sapiens) [µM] | Inhibition (Leishmania donovani [12]) [%]
> 30 | 5.8 | > 30 | 109 | 7.02 | CCCCCCOC(=O)CNC(=O)C(CSc1ccc([N+](=O)[O-])cc1[N+](=O)[O-])NC(=O)CCC(NC(=O)OCc1ccccc1)C(=O)OCCCCCC (configuration not stated) | 36 | 18.8 |  |  |  |  |  | 
 | 0.21 |  | 51 | 6.65 | O=C(CCC(NC(=O)OCc1ccccc1)C(=O)OC1CCCCC1)NC(CSc1ccc([N+](=O)[O-])cc1[N+](=O)[O-])C(=O)NCC(=O)OC1CCCCC1 (configuration not stated) |  | 243 |  |  |  |  |  | 
> 30 | 0.25 | > 30 | 43.2 | 6.73 | CC(C)CC(C)OC(=O)CNC(=O)C(CSc1ccc([N+](=O)[O-])cc1[N+](=O)[O-])NC(=O)CCC(NC(=O)OCc1ccccc1)C(=O)OC(C)CC(C)C (configuration not stated) |  | 173 | 8 | 31 |  |  |  | 
 |  |  |  | 2.23 | CC(C)OC(=O)CNC(=O)C(CSc1ccc([N+](=O)[O-])cc1[N+](=O)[O-])NC(=O)CCC(NC(=O)OCc1ccccc1)C(=O)O (configuration not stated) |  |  |  |  | not active at 30 umol | not active at 30 umol |  | 
6.7 | 0.38 | > 30 |  | 6.04 | CCCCCOC(=O)CNC(=O)C(CSc1ccc([N+](=O)[O-])cc1[N+](=O)[O-])NC(=O)CCC(NC(=O)OCc1ccccc1)C(=O)OCCCCC (configuration not stated) |  | 789 |  |  |  |  | > 300 | 
28 | 3.05 | > 30 | 0.38 | 5.56 | O=C(CCC(NC(=O)OCc1ccccc1)C(=O)OCCCCCl)NC(CSc1ccc([N+](=O)[O-])cc1[N+](=O)[O-])C(=O)NCC(=O)OCCCCCl (configuration not stated) |  | 0.12 |  |  |  |  |  | 
> 30 | 3.34 | > 30 | 393 | 5.89 | CCCC(C)OC(=O)CNC(=O)C(CSc1ccc([N+](=O)[O-])cc1[N+](=O)[O-])NC(=O)CCC(NC(=O)OCc1ccccc1)C(=O)OC(C)CCC (configuration not stated) |  | 118 | 25 | 17 |  |  |  | 
> 30 | 0.18 | 29.6 | 50.5 | 5.67 | O=C(CCC(NC(=O)OCc1ccccc1)C(=O)OC1CCCC1)NC(CSc1ccc([N+](=O)[O-])cc1[N+](=O)[O-])C(=O)NCC(=O)OC1CCCC1 (configuration not stated) |  | 280 |  | 30 |  |  |  | 
 |  | > 30 |  | 1.32 | COC(=O)CNC(=O)C(CSc1ccc([N+](=O)[O-])cc1[N+](=O)[O-])NC(=O)CCC(NC(=O)OCc1ccccc1)C(=O)O (configuration not stated) |  |  |  |  |  |  |  | 
 |  | > 30 |  | 1.82 | CCOC(=O)CNC(=O)C(CSc1ccc([N+](=O)[O-])cc1[N+](=O)[O-])NC(=O)CCC(NC(=O)OCc1ccccc1)C(=O)O (configuration not stated) |  |  |  |  |  |  |  | 
 |  | > 30 |  | 2.31 | CCCOC(=O)CNC(=O)C(CSc1ccc([N+](=O)[O-])cc1[N+](=O)[O-])NC(=O)CCC(NC(=O)OCc1ccccc1)C(=O)O (configuration not stated) |  |  |  |  | not active at 30 umol | not active at 30 umol |  | 
> 30 | 1.05 | > 30 | 0.39 | 4.58 | O=C(CCC(NC(=O)OCc1ccccc1)C(=O)OCCCCl)NC(CSc1ccc([N+](=O)[O-])cc1[N+](=O)[O-])C(=O)NCC(=O)OCCCCl (configuration not stated) | 35 | 0.8 |  |  |  |  |  | 
> 30 | 5.2 | > 30 | 178 | 6.87 | CCCCC(C)OC(=O)CNC(=O)C(CSc1ccc([N+](=O)[O-])cc1[N+](=O)[O-])NC(=O)CCC(NC(=O)OCc1ccccc1)C(=O)OC(C)CCCC (configuration not stated) |  | 46 | 6 | 21 |  |  |  | 
> 30 | 21.8 | > 30 | 15.2 | 2.97 | O=C(CCC(NC(=O)OCc1ccccc1)C(=O)OCCF)NC(CSc1ccc([N+](=O)[O-])cc1[N+](=O)[O-])C(=O)NCC(=O)OCCF (configuration not stated) | 8 | 0.99 |  |  |  |  |  | 26
> 30 | 10.3 | > 30 |  | 2.8 | CCCCOC(=O)C(CCC(=O)NC(CSc1ccc([N+](=O)[O-])cc1[N+](=O)[O-])C(=O)NCC(=O)O)NC(=O)OCc1ccccc1 (configuration not stated) |  |  |  |  |  |  |  | 12
 | 34.8 | > 30 | > 300 | 7.71 | CC(C)CCC(C)OC(=O)CNC(=O)C(CSc1ccc([N+](=O)[O-])cc1[N+](=O)[O-])NC(=O)CCC(NC(=O)OCc1ccccc1)C(=O)OC(C)CCC(C)C (configuration not stated) |  | > 9 | 70 |  |  |  |  | 
 |  |  |  | 6.87 | CCCC(CC)OC(=O)CNC(=O)C(CSc1ccc([N+](=O)[O-])cc1[N+](=O)[O-])NC(=O)CCC(NC(=O)OCc1ccccc1)C(=O)OC(CC)CCC (configuration not stated) |  |  |  |  |  |  |  | 
 | 10 | 20 | 0.7 | 1.56 | COCCOC(=O)CNC(=O)C(CSc1ccc([N+](=O)[O-])cc1[N+](=O)[O-])NC(=O)CCC(NC(=O)OCc1ccccc1)C(=O)OCCOC (configuration not stated) |  | 0.07 |  |  |  |  |  | 
 | 20 | 7.8 | 269 | 3.93 | CC(C)OC(=O)CNC(=O)C(CSc1ccc([N+](=O)[O-])cc1[N+](=O)[O-])NC(=O)CCC(NC(=O)OCc1ccccc1)C(=O)OC(C)C (configuration not stated) |  | 13.5 |  |  | not active at 30 umol |  |  | 
 |  | > 30 | 95.3 | 8.99 | CCCCCCCCOC(=O)CNC(=O)C(CSc1ccc([N+](=O)[O-])cc1[N+](=O)[O-])NC(=O)CCC(NC(=O)OCc1ccccc1)C(=O)OCCCCCCCC (configuration not stated) |  |  |  |  | not active at 30 umol | not active at 30 umol |  | 11
 | 0.49 | 9.92 | 49.5 | 3.6 | O=C(CCC(NC(=O)OCc1ccccc1)C(=O)OCCCl)NC(CSc1ccc([N+](=O)[O-])cc1[N+](=O)[O-])C(=O)NCC(=O)OCCCl (configuration not stated) |  | 101 |  |  |  |  |  | 
 | 3.74 | > 30 | 213 | 5.89 | CCC(CC)OC(=O)CNC(=O)C(CSc1ccc([N+](=O)[O-])cc1[N+](=O)[O-])NC(=O)CCC(NC(=O)OCc1ccccc1)C(=O)OC(CC)CC (configuration not stated) |  | 57 | 17 |  |  |  |  | 
 | 20 | 20 |  | 2.72 | CCC(C)OC(=O)CNC(=O)C(CSc1ccc([N+](=O)[O-])cc1[N+](=O)[O-])NC(=O)CCC(NC(=O)OCc1ccccc1)C(=O)O (configuration not stated) |  |  |  |  | not active at 30 umol |  |  | 
< 30 | 6 | 13.4 | 245 | 5.75 | CC(C)C(C)OC(=O)CNC(=O)C(CSc1ccc([N+](=O)[O-])cc1[N+](=O)[O-])NC(=O)CCC(NC(=O)OCc1ccccc1)C(=O)OC(C)C(C)C (configuration not stated) |  | 24 |  | 64 |  |  |  | 
 | 2 | > 30 | > 300 | 4.91 | CCC(C)OC(=O)CNC(=O)C(CSc1ccc([N+](=O)[O-])cc1[N+](=O)[O-])NC(=O)CCC(NC(=O)OCc1ccccc1)C(=O)OC(C)CC (configuration not stated) |  | 150 | 36 |  |  |  |  | 
